Activity calls are given as the source filed them. No cut-off for these calls is given here.
What was measured:
MDA-MB-435 [1] = test: Induction of apoptosis in human MDA-MB-435 cells assessed as late apoptotic cells at 1 uM after 24 hrs by annexin-V FITC/propidium iodide staining-based flow cytometry (reference value: 0.34 +/- 0.08%); type: functional
Method in brief: (§1)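 MDA-MB-435 cells treated 24 h, stained with annexin V-FITC/PI per kit instructions, analysed by flow cytometry. Quadrant statistics: lower right taken as apoptotic, upper right as necrotic or post-apoptotic necrotic. Representative of three similar experiments.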

MDA-MB-435 [2] = test: Induction of apoptosis in human MDA-MB-435 cells assessed as early apoptotic cells at 0.5 uM after 24 hrs by annexin-V FITC/propidium iodide staining-based flow cytometry (reference value: 0.61 +/- 0.24%); type: functional; method in brief: as §1
MDA-MB-435 [3] = test: Cell cycle arrest in human MDA-MB-435 cells assessed as increase in CDC2 expression at 0.25 to 1 uM after 12 to 24 hrs by Western blotting analysis; type: functional, cell-based
Method in brief: (§2)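 Treated MDA-MB-435 cells lysed in ice-cold Tris-HCl pH 7.4 buffer with Triton, phosphatase and protease inhibitors. Lysates clarified, boiled in SDS loading buffer, run on 8-12% SDS-PAGE and blotted. Membranes blocked in 5% skim milk, probed with primary antibodies, then peroxidase secondaries with ECL detection. β-actin as loading control.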

MDA-MB-435 [4] = test: Induction of DNA damage in human MDA-MB-435 cells assessed as phosphorylation of p53 at Ser15 at 0.5 uM after 12 hrs by Western blotting analysis; type: functional, cell-based; method in brief: as §2
MDA-MB-435 [5] = test: Induction of DNA damage in human MDA-MB-435 cells assessed as phosphorylation of H2AX at Ser139 at 0.5 uM after 12 hrs by Western blotting analysis; type: functional, cell-based; method in brief: as §2
MDA-MB-435 [6] = test: Cell cycle arrest in human MDA-MB-435 cells assessed as accumulation at G2/M phase at 1 uM after 24 hrs by propidium iodide staining-based flow cytometry (reference value: 14.05%); type: functional
MDA-MB-435 [7] = test: Cell cycle arrest in human MDA-MB-435 cells assessed as accumulation at sub-G1 phase at 1 uM after 24 hrs by propidium iodide staining-based flow cytometry (reference value: 0.79%); type: functional
MDA-MB-435 [8] = test: Cell cycle arrest in human MDA-MB-435 cells assessed as accumulation at G2/M phase at 0.5 uM after 24 hrs by propidium iodide staining-based flow cytometry (reference value: 14.05%); type: functional
MDA-MB-435 [9] = test: Cell cycle arrest in human MDA-MB-435 cells assessed as accumulation at sub-G1 phase at 0.5 uM after 24 hrs by propidium iodide staining-based flow cytometry (reference value: 0.79%); type: functional
MDA-MB-435 [10] = test: Cell cycle arrest in human MDA-MB-435 cells assessed as accumulation at G1 phase at 0.25 uM after 24 hrs by propidium iodide staining-based flow cytometry (reference value: 28.06%); type: functional
MDA-MB-435 [11] = test: Cell cycle arrest in human MDA-MB-435 cells assessed as accumulation at sub-G1 phase at 0.25 uM after 24 hrs by propidium iodide staining-based flow cytometry (reference value: 0.79%); type: functional
Bos taurus [12] = organism: Bos taurus; test: Inhibition of calf thymus DNA topoisomerase 1-mediated relaxation of supercoiled pBR322 DNA at 100 uM after 30 mins by Agarose gel electrophoresis
Method in brief: (§3)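 Relaxation assay with 0.5 µg supercoiled pBR322 and 1 unit calf thymus Topo I, 20 µL. Buffer: 10 mM Tris–HCl pH 7.9, 150 mM NaCl, 0.1% BSA, 1 mM spermidine, 5% glycerol. Incubated 37 °C for 30 min; stopped with sarcosyl stop solution. 1% agarose gel, 5 V/cm, 2 h, TAE; ethidium bromide stain (0.5 µg/mL), UV. DMSO stocks. At least duplicate.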

[13] = target: DNA topoisomerase 2-alpha (Homo sapiens) (UniProt P11388); test: Induction of recombinant human DNA topoisomerase 2-alpha poisoning activity using pBR322 as substrate assessed as appearance of linear DNA at 100 uM after 30 mins by Agarose gel electrophoresis
Chain of DNA topoisomerase 2-alpha (Homo sapiens) (P11388 whole entry): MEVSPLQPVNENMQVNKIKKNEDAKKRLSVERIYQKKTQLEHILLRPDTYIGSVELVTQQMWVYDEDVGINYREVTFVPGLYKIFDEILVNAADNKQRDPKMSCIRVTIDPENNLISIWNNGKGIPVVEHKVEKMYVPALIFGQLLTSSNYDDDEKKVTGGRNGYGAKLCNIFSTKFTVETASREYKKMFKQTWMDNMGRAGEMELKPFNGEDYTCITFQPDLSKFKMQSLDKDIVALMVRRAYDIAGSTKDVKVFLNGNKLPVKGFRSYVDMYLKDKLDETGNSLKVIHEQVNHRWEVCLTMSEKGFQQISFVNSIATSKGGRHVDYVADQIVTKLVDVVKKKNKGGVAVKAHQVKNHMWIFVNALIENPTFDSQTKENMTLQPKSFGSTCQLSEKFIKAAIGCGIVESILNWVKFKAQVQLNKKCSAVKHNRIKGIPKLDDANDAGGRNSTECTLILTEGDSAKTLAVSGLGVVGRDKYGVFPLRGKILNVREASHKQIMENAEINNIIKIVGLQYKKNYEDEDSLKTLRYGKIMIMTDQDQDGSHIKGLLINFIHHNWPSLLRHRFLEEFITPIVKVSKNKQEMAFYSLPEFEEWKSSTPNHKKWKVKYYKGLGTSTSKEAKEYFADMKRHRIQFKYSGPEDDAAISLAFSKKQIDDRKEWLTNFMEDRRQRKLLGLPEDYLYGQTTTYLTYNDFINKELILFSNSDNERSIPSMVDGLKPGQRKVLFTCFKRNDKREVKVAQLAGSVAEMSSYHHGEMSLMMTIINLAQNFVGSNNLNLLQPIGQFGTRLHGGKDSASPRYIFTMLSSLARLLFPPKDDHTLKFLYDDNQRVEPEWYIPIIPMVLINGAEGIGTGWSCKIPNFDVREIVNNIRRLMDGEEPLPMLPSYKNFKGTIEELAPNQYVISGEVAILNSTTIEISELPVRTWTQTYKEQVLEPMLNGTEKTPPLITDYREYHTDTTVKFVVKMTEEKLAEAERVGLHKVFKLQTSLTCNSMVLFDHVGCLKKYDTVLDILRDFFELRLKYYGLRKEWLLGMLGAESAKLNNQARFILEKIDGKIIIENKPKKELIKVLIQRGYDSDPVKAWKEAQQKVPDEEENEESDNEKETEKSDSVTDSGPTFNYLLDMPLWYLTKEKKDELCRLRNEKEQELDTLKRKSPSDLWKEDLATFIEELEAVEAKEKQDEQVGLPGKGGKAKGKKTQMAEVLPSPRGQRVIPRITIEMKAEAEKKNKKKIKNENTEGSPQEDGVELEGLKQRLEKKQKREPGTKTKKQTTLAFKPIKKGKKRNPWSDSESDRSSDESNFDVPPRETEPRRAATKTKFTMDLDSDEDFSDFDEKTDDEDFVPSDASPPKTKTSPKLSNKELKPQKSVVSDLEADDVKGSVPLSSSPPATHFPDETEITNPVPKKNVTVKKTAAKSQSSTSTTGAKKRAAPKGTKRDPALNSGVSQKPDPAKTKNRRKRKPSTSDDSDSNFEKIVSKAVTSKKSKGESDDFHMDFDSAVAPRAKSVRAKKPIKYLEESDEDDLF
Method in brief: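 Same format as the Topo IIα inhibition assay: 0.5 µg supercoiled pBR322 with 1 unit recombinant human Topo IIα. Incubated 37 °C for 30 min, stopped with 10% SDS, then proteinase K (50 µg/mL) for 20 min. Run on 1% agarose gel containing ethidium bromide, 5 V/cm, 2 h, TAE. Linear and nicked open circular DNA positions scored. At least duplicate.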

Bos taurus [14] = organism: Bos taurus; test: Induction of calf thymus DNA topoisomerase 1 poisoning activity using pBR322 as substrate assessed as appearance of nicked open circular DNA at 100 uM after 30 mins by Agarose gel electrophoresis
Method in brief: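 Calf thymus Topo I (1 unit) with 0.5 µg pBR322 in relaxation buffer (10 mM Tris-HCl pH 7.9, 150 mM NaCl, 0.1% BSA, 1 mM spermidine, 5% glycerol), 37 °C for 30 min. Stopped with 10% SDS, digested with proteinase K (50 µg/mL) 20 min, run on ethidium bromide-containing 1% agarose gel, 5 V/cm, 2 h. Nicked open circular and linear DNA positions scored; at least duplicate.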

Bos taurus [15] = organism: Bos taurus; test: Inhibition of calf thymus DNA topoisomerase 1-mediated relaxation of supercoiled pBR322 DNA at 10 to 100 uM after 30 mins by Agarose gel electrophoresis; method in brief: as §3
MDA-MB-435 [16] = test: Induction of apoptosis in human MDA-MB-435 cells at 0.25 to 1 uM after 24 hrs by annexin-V FITC/propidium iodide staining-based flow cytometry in presence of N-acetylcysteine; type: functional, cell-based
MDA-MB-435 [17] = test: Cell cycle arrest in human MDA-MB-435 cells at 0.25 to 1 uM after 24 hrs by propidium iodide staining-based flow cytometry in presence of N-acetylcysteine; type: functional
MDA-MB-435 [18] = test: Induction of human apoptosis in MDA-MB-435 cells assessed as upregulation of Bak protein expression at 0.25 to 1 uM after 12 hrs by Western blotting analysis; type: functional, cell-based; method in brief: as §2
MDA-MB-435 [19] = test: Induction of apoptosis in human MDA-MB-435 cells assessed as PARP cleavage after 12 to 24 hrs by Western blotting analysis; type: functional, cell-based; method in brief: as §2
MDA-MB-435 [20] = test: Induction of apoptosis in human MDA-MB-435 cells assessed as dead cells at 2 uM after 24 hrs by annexin-V FITC/propidium iodide staining-based flow cytometry (reference value: 0.61 +/- 0.24%); type: functional
MDA-MB-435 [21] = test: Induction of apoptosis in human MDA-MB-435 cells assessed as late apoptotic cells at 2 uM after 24 hrs by annexin-V FITC/propidium iodide staining-based flow cytometry (reference value: 0.34 +/- 0.08%); type: functional; method in brief: as §1
MDA-MB-435 [22] = test: Induction of apoptosis in human MDA-MB-435 cells assessed as early apoptotic cells at 2 uM after 24 hrs by annexin-V FITC/propidium iodide staining-based flow cytometry (reference value: 0.61 +/- 0.24%); type: functional; method in brief: as §1
MDA-MB-435 [23] = test: Induction of apoptosis in human MDA-MB-435 cells assessed as viable cells at 2 uM after 24 hrs by annexin-V FITC/propidium iodide staining-based flow cytometry (reference value: 98.62 +/- 0.25%); type: functional; conditions: MDA-MB-435, 24 h, read-out: Activity; method in brief: as §1

**Q.** `Oc1ccc(-c2ccc(-c3ccc(O)c(O)c3)cc2)cc1` was tested. Which Activity (MDA-MB-435 [1]) did it give?
**A.** 8.64%

**Q.** What about the Activity (MDA-MB-435 [2]) of the same molecule?
**A.** 8.01%

**Q.** What about the Activity (MDA-MB-435 [3]) of the same molecule?
**A.** Active

**Q.** And the Activity (MDA-MB-435 [4])?
**A.** inactive

**Q.** What about the Activity (MDA-MB-435 [5]) of the same molecule?
**A.** inactive

**Q.** What about the Activity (MDA-MB-435 [6]) of the same molecule?
**A.** 54.51%

**Q.** And the Activity (MDA-MB-435 [7])?
**A.** 10.5%

**Q.** And the Activity (MDA-MB-435 [8])?
**A.** 38.41%

**Q.** What about the Activity (MDA-MB-435 [9]) of the same molecule?
**A.** 4.53%

**Q.** What about the Activity (MDA-MB-435 [10]) of the same molecule?
**A.** 34.91%

**Q.** And the Activity (MDA-MB-435 [11])?
**A.** 1.04%

**Q.** What about the inhibition (Bos taurus [12]) of the same molecule?
**A.** Active

**Q.** And the Activity [13]?
**A.** inactive

**Q.** And the Activity (Bos taurus [14])?
**A.** inactive

**Q.** And the inhibition (Bos taurus [15])?
**A.** Active

**Q.** And the Activity (MDA-MB-435 [16])?
**A.** Active

**Q.** What about the Activity (MDA-MB-435 [17]) of the same molecule?
**A.** Active

**Q.** What about the Activity (MDA-MB-435 [18]) of the same molecule?
**A.** Active

**Q.** What about the Activity (MDA-MB-435 [19]) of the same molecule?
**A.** Dose-dependent effect

**Q.** What about the Activity (MDA-MB-435 [20]) of the same molecule?
**A.** 1.7%

**Q.** And the Activity (MDA-MB-435 [21])?
**A.** 14.35%

**Q.** And the Activity (MDA-MB-435 [22])?
**A.** 12.87%

**Q.** And the viability at 2 µM (MDA-MB-435 [23])?
**A.** 71.8%

Reference: ChEMBL document CHEMBL2424614, “A novel p-terphenyl derivative inducing cell-cycle arrest and apoptosis in MDA-MB-435 cells through topoisomerase inhibition” (Eur J Med Chem, 2013)
